# Laboratory results taken from ChEMBL document CHEMBL1944523, “Benzimidazolones: a new class of selective peroxisome proliferator-activated receptor γ (PPARγ) modulators” (J Med Chem, 2011).
# The source made the active and inactive calls. The rule behind the calls is not given here.
# Columns and labels:
# [1] = Oral bioavailability in rat at 2 mg/kg by LC-MS/MS analysis; format: ADME, organism-based; details: in vivo
# Outline: (§1)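 Rat pharmacokinetics: 2 mpk oral in 5% methylcellulose, 0.5 mpk iv in ethanol/PEG400/water (1/4/5). Blood sampled at set intervals; plasma acidified with 0.5 M formate buffer pH 3.0, acetonitrile-precipitated, quantified by LC−MS−MS against spiked control-plasma calibration curves.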
# [2] = AUC in db/db C57BLKS/J-m +/+ Leprdb mouse at 30 mg/kg, po qd for 10 days measured on day 11; format: ADME, organism-based; parameters: dose 30 mg/kg, route oral; details: plasma
# Outline: (§2)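 Male db/db (C57BLKS/J-m +/+Leprdb) mice aged 12−13 weeks, seven per group, gavaged once daily with compound in 0.25% methylcellulose vehicle. Total compound exposure measured at study end: plasma acidified with 0.5 M formate buffer pH 3.0, protein precipitated with acetonitrile, quantified by LC−MS−MS against calibration curves in control plasma.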
# [3] = Inhibition of serine/threonine-protein kinase
# Cytochrome P450 2C9 = Cytochrome P450 2C9 (Homo sapiens, UniProt P11712); experiment: Inhibition of CYP2C9; format: ADME
# [4] = target: T1, Peroxisome proliferator-activated receptor alpha (Homo sapiens, UniProt Q07869); experiment: Binding affinity to human PPARalpha expressed in COS-1 by scintillation proximity assay
# T1 sequence (Q07869 whole entry): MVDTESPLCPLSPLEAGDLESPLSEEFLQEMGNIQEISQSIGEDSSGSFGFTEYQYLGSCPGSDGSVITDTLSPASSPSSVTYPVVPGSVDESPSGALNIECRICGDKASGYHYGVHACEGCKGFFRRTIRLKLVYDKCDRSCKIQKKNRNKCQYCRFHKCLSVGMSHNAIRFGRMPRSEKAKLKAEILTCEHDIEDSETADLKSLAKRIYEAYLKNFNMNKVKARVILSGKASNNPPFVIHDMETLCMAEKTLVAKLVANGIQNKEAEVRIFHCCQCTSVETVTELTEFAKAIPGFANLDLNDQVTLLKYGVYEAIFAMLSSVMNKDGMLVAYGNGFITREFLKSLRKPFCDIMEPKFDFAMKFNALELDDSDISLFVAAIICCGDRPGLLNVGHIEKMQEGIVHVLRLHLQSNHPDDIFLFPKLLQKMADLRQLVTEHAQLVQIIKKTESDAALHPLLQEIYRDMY
# Outline: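 Scintillation proximity binding assay on PPAR receptors giving IC50; mean of three determinations.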
# COS-1 = experiment: Binding affinity to human PPARgamma LBD Y473A mutant expressed in COS1 cells co-expressing GAL4 by scintillation proximity assay; format: cell-based
# Rattus norvegicus [5] = experiment: Antidiabetic activity in obese insulin resistant Zucker fa/fa rat assessed as decrease in insulin level in plasma administered qd for 7 days
# Cytochrome P450 2C8 = target: T2, Cytochrome P450 2C8 (Homo sapiens, UniProt P10632); experiment: Inhibition of CYP2C8; format: ADME
# T2 sequence (P10632 whole entry): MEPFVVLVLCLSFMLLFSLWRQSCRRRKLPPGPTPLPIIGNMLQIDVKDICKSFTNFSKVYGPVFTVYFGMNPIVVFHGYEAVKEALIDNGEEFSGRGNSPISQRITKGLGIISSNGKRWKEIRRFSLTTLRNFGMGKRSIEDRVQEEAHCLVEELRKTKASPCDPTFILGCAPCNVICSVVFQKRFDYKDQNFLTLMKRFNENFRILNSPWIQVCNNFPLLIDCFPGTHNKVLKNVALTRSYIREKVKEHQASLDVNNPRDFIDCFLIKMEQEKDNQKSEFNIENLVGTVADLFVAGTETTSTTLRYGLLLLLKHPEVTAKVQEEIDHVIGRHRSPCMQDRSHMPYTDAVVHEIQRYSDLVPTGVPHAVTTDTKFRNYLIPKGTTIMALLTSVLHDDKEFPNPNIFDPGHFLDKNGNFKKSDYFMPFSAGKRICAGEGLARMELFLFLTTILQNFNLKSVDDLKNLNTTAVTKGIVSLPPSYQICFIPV
# Mus musculus = experiment: Antidiabetic activity in db/db C57BLKS/J-m +/+ Leprdb mouse assessed as reduction of glucose level at 20 mg/kg, po qd for 10 days measured on 11 relative to control; format: functional; parameters: scale not given: the % may be the effect or the level left
# Outline: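 Male db/db (C57BLKS/J-m +/+Leprdb) mice, 12−13 weeks old, seven per group, chow and water freely available; once-daily oral gavage in 0.25% methylcellulose vehicle for 11 days. Tail blood drawn just before next dose on days 0, 4, 7 and 11 for plasma glucose. Value is percent correction versus vehicle control; mean of n = 7; rosiglitazone 10 mpk positive control.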
# [6] = AUC in db/db C57BLKS/J-m +/+ Leprdb mouse at 3 mg/kg, po qd for 10 days measured on day 11; format: ADME, organism-based; parameters: dose 3 mg/kg, route oral; details: plasma; outline: as §2
# [7] = Half life in rat at 0.5 mg/kg, iv and 2 mg/kg, po by LC-MS/MS analysis; format: ADME, organism-based; details: in vivo; outline: as §1
# [8] = target: T3, Nuclear receptor subfamily 1 group I member 2 (Homo sapiens, UniProt O75469); experiment: Induction of PXR up to 10 uM
# T3 sequence (O75469 whole entry): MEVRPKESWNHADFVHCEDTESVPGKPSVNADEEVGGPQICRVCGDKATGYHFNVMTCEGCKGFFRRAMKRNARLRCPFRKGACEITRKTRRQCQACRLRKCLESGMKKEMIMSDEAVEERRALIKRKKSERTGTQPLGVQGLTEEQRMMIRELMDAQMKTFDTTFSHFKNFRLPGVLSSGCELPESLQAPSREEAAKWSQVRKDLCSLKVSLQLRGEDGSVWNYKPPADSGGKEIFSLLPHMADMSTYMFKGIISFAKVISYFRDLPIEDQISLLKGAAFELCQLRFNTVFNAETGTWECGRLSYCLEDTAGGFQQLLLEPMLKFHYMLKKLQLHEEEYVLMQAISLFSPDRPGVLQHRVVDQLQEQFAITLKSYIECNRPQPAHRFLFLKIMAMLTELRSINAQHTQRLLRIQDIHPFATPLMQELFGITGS
# Rattus norvegicus [9] = experiment: Plasma clearance in rat at 0.5 mg/kg, iv and 2 mg/kg, po by LC-MS/MS analysis; format: ADME, organism-based; details: in vivo; outline: as §1
# Cytochrome P450 2C9, sequence (P11712 whole entry): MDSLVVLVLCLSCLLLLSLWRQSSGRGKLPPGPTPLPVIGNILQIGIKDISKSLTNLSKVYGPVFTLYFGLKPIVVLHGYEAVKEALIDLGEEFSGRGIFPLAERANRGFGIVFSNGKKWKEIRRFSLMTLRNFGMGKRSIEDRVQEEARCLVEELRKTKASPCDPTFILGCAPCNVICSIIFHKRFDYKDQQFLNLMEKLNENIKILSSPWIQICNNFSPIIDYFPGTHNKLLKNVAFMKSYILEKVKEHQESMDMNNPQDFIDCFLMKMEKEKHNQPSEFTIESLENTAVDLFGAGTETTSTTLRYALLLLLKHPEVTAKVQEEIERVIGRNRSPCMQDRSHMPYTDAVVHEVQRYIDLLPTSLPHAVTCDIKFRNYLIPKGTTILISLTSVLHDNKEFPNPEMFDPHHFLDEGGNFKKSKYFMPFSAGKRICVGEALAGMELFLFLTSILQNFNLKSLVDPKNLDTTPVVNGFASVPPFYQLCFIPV
smiles,measurement,setting,value
COc1ccc2c(-n3c(=O)n(Cc4cccc([C@@]5(C)OC(=O)NC5=O)c4)c4ccccc43)noc2c1,bioavailability,[1],87%
same,AUC at 240 h,[2],450 µM·h
same,INH,[3],0.951 µM
same,IC50,Cytochrome P450 2C9,2 µM
same,IC50,[4],> 50 µM
same,Activity,COS-1,Active
same,ED50,Rattus norvegicus [5],281 µM·h
same,IC50,Cytochrome P450 2C8,10 µM
same,Activity,Mus musculus,77%
same,AUC at 240 h,[6],70 µM·h
same,half-life,[7],4.2 h
same,Activity,[8],Not Active
same,clearance,Rattus norvegicus [9],5.5 mL/min/kg
